T cruzi growth = T. cruzi proliferation inhibition; T. cruzi beta-gal in NIH3T3, GalScreen luminescence, 90 h; inhibition, % at 8.34 µM; actives 5.9% (n = 77,000);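 active means mean inhibition above about 93%, with at least 55% of replicates each passing it, limit read from the data, passing the limit was not always enough; inconclusive means only one of those two conditions holds; inactive means neither condition holds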
GASC1 inh = KDM4C (human) demethylase inhibition | Q9H3R0 | GST-KDM4C 2-372, H3K9me3 peptide, LANCE TR-FRET | inhibition, % at 12.5 µM | actives 0.15% (n = 96,000);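 active means mean replicate inhibition above about 25%, with at least 55% of replicates also reaching it, limit read from the data, passing the limit was not always enough; inconclusive means only one of those two conditions met; inactive means neither condition met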
Target sequence (Q9H3R0 2-372 limits assumed): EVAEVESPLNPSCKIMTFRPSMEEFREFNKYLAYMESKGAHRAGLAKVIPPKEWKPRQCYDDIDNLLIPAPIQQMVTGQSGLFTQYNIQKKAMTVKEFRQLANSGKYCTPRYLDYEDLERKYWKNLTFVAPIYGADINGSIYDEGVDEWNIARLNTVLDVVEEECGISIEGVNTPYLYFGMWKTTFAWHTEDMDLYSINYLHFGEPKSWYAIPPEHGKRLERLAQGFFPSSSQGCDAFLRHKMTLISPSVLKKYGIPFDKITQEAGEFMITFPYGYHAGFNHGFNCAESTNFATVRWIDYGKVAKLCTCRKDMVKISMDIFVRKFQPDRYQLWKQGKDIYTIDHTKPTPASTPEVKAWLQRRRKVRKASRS
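Test system – GST-tagged GASC-1 (JMJD2C) catalytic fragment, aa 2-372 · Medium – HEPES buffer, pH 7.5, plus ascorbate · Reagent – H3K9me3 peptide with Fe(II)/2OG · Compound – one test concentration per compound · Timing – 30 min reaction, 60 min detection, RT · Technique – TR-FRET with Eu antibody and ULight streptavidin, EDTA stop · Read-out basis – inhibition from TR-FRET ratio decrease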
Pf Dd2 inh = inhibitors of Plasmodium falciparum Dd2 growth. P. falciparum Dd2 growth, SYBR Green, 72 h; active compounds read low. activity change, % at 10 µM. actives 2.3% (n = 94,000). AID 1159554; in the data active means activity change below about -80%; inconclusive means no clear call, values can overlap the other calls
IDH1 R132H inh = inhibitors of human IDH1 R132H; IDH1 R132H reductase, diaphorase/resazurin fluorescence, 60 min; inhibition, % at 10 µM; actives 0.18% (n = 70,000); AID 624101; in the data active means inhibition above about 34%; inconclusive means no clear call, values can overlap the other calls; inactive means below about 11%
Target sequence (O75874 whole entry R132H): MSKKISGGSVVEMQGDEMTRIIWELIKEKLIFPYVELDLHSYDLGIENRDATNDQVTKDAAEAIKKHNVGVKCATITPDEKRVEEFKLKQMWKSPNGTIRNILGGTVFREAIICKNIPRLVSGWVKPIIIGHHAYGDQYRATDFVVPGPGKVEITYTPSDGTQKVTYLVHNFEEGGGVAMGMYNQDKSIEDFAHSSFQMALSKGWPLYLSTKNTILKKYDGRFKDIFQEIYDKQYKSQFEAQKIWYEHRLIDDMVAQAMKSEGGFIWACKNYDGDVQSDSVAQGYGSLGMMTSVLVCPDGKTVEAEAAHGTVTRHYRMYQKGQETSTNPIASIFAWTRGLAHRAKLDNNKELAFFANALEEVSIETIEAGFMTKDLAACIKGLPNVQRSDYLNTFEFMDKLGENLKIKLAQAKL
Each line names hits and unclear results; the compound was inactive in the other large screens; ! = not confirmed by another sample. Only some compounds are listed: those with a hit (about 5.8% of all), similar ones and a draw of the others.

COc1ccc(NC(=O)Nc2ccc3c(c2)C(=O)N([C@H](C)CO)C[C@H](C)[C@@H](CN(C)S(=O)(=O)c2cn(C)cn2)OCCCC[C@@H](C)O3)cc1	none
C[C@H]1CCCCO[C@@H](CN(C)Cc2ccccc2)[C@@H](C)CN([C@@H](C)CO)C(=O)c2cc(NS(=O)(=O)c3ccccc3)ccc2O1	none
COc1ccccc1CN1C[C@@H](C)[C@H](OC)CN(C)C(=O)c2ccc(NC(=O)Nc3ccccc3OC)cc2OC[C@H]1C	Pf Dd2 inh -90.2
CC(=O)N1[C@H](C(=O)Nc2ccccc2)[C@@H](CO)[C@@H]2Cn3c(ccc(C4=CCCC4)c3=O)[C@@H]21	none (no result: Pf Dd2 inh, IDH1 R132H inh)
O=C(C[C@@H]1CC[C@H]2[C@@H](COC[C@@H](O)CN2Cc2cccc(-c3ccncc3)c2)O1)N1CCCCC1	none (no result: IDH1 R132H inh)
C[C@H]1CN([C@@H](C)CO)S(=O)(=O)c2ccc(/C=C/c3ccccc3)cc2O[C@@H]1CN(C)C(=O)c1ccccc1	T cruzi growth 125
N#C[C@@H]1[C@H](c2ccccc2-c2cccc(F)c2)[C@H](CO)N1C(=O)C1CC1	Pf Dd2 inh -82.9 (no result: T cruzi growth, IDH1 R132H inh)
C[C@@H]1CN([C@@H](C)CO)C(=O)c2cc(NC(=O)Nc3ccc(C(F)(F)F)cc3)ccc2O[C@@H](C)CCCCO[C@@H]1CN(C)S(=O)(=O)c1ccc(Cl)cc1	Pf Dd2 inh -86 (no result: IDH1 R132H inh)
N#Cc1cccc(-c2ccc(C3[C@@H]4CN(S(=O)(=O)c5ccc(F)cc5)C[C@H]3N4)cc2)c1 (some centres not stated)	GASC1 inh 34! (no result: T cruzi growth, IDH1 R132H inh)
Cc1noc(C)c1S(=O)(=O)N(C)C[C@@H]1OCc2ccccc2-c2c(n(C)c3ccccc23)C(=O)N([C@H](C)CO)C[C@@H]1C	Pf Dd2 inh -84
COc1ccc(NC(=O)Nc2ccc3c(c2)C(=O)N([C@H](C)CO)C[C@H](C)[C@H](CN(C)S(=O)(=O)c2ccc(Cl)cc2)OCCCC[C@@H](C)O3)cc1	Pf Dd2 inh -82.2
CCc1nc(N2[C@@H](C#N)[C@H](c3ccccc3-c3ccccc3F)[C@@H]2CO)sc1C	none (no result: T cruzi growth, IDH1 R132H inh)
C[C@H]1CN([C@@H](C)CO)C(=O)c2cccc(NC(=O)Nc3ccccc3)c2O[C@@H]1CN(C)Cc1ccc(Cl)c(Cl)c1	none
CS(=O)(=O)N(CC(=O)Nc1c(F)cccc1F)C1CCCCC1	none (no result: T cruzi growth, GASC1 inh, Pf Dd2 inh)
N#C[C@@H]1[C@H](c2ccccc2-c2cccc(F)c2)[C@H](CO)N1C(=O)C1CCCC1	Pf Dd2 inh -95.0 (no result: T cruzi growth, IDH1 R132H inh)
CC(C)NC(=O)Nc1cccc2c1O[C@H](CN(C)Cc1ccc(C(=O)Nc3ccccc3N)cc1)[C@H](C)CN([C@H](C)CO)C2=O	none (no result: T cruzi growth)
COc1cccc(NC(=O)N(C)C[C@H]2Oc3ncc(C#Cc4ccc(F)cc4)cc3C(=O)N([C@H](C)CO)C[C@H]2C)c1	none (no result: IDH1 R132H inh)
COc1ccc(NC(=O)N(C)C[C@H]2OCCCC[C@@H](C)Oc3ccc(NC(=O)c4ccncc4)cc3C(=O)N([C@@H](C)CO)C[C@@H]2C)cc1	none (no result: IDH1 R132H inh)
C[C@@H]1CCCCO[C@H](CN(C)Cc2ccc(C(F)(F)F)cc2)[C@H](C)CN([C@H](C)CO)C(=O)c2cc(NC(=O)CCCN(C)C)ccc2O1	Pf Dd2 inh -87 (no result: IDH1 R132H inh)
COc1ccccc1CN1C[C@@H](C)[C@@H](OC)CN(C)C(=O)c2ccc(NC(C)=O)cc2OC[C@@H]1C	none
C[C@@H]1CN([C@@H](C)CO)C(=O)c2cc(Br)cnc2O[C@@H]1CN(C)C(=O)C1CCOCC1	GASC1 inh 39
COc1cccc(-c2ccc([C@H]3[C@H]4CN(C(=O)NC(C)C)CCCCN4[C@H]3CO)cc2)c1	none (no result: IDH1 R132H inh)
COc1ccc(-c2ccccc2[C@H]2[C@@H](C#N)N(C(=O)C3CCC3)[C@H]2CO)cc1	none (no result: T cruzi growth, IDH1 R132H inh)
Cc1ccc(S(=O)(=O)N(C)C[C@@H]2OCCCC[C@H](C)Oc3ccc(NC(=O)Nc4cccc5ccccc45)cc3C(=O)N([C@H](C)CO)C[C@H]2C)cc1	Pf Dd2 inh -81.8 (no result: T cruzi growth)
COc1ccc(NC(=O)Nc2ccc3c(c2)C(=O)N([C@@H](C)CO)C[C@H](C)[C@H](CN(C)S(=O)(=O)c2ccc(Cl)cc2)OCCCC[C@@H](C)O3)cc1	Pf Dd2 inh -86.5 (no result: IDH1 R132H inh)
Cc1noc(C)c1NC(=O)N(C)C[C@H]1Oc2c(NC(=O)CCCCCC(=O)Nc3ccccc3N)cccc2C(=O)N([C@@H](C)CO)C[C@H]1C	Pf Dd2 inh -86 (no result: T cruzi growth, IDH1 R132H inh)
CC(C)C#Cc1ccc2c(c1)O[C@H](CN(C)Cc1ccncc1)[C@H](C)CN([C@@H](C)CO)S2(=O)=O	T cruzi growth 104.8
C[C@@H]1CN([C@H](C)CO)C(=O)Cc2cc(NC(=O)c3ccncc3)ccc2O[C@@H]1CN(C)CC1CC1	none
C[C@@H]1CCCCO[C@H](CN(C)C(=O)Nc2cccc3ccccc23)[C@@H](C)CN([C@@H](C)CO)C(=O)c2cc(NC(=O)Nc3ccc(C(F)(F)F)cc3)ccc2O1	Pf Dd2 inh -81
Cc1ccc(S(=O)(=O)NCC[C@@H]2CC[C@H](NC(=O)CC3CC3)[C@@H](CO)O2)cc1	GASC1 inh 39
Cc1ccccc1-c1ccc2c(c1)O[C@@H](CN(C)Cc1ccncc1)[C@H](C)CN([C@H](C)CO)S2(=O)=O	Pf Dd2 inh -88.0
O=C(C[C@H]1C[C@H]2c3cc(NS(=O)(=O)c4ccc(F)cc4)ccc3O[C@H]2[C@H](CO)O1)NCc1ccccc1	none
C[C@@H]1CCCCO[C@H](CN(C)S(=O)(=O)c2ccc(Cl)cc2)[C@H](C)CN([C@H](C)CO)C(=O)c2cc(NS(=O)(=O)c3ccccc3)ccc2O1	none
COc1ccc2c3c([nH]c2c1)[C@@H](CO)N(C(=O)CN(C)C)CC31CN(CC2CCCC2)C1	Pf Dd2 inh -86.3 (no result: T cruzi growth, IDH1 R132H inh)
COc1cccc(-c2ccc([C@H]3[C@@H](CO)N4CCCCN(C(=O)c5ccc6c(c5)OCO6)C[C@@H]34)cc2)c1	none (no result: IDH1 R132H inh)
Cc1c(NC(=O)CN(c2ccc(F)c(Cl)c2)S(C)(=O)=O)cccc1[N+](=O)[O-]	none (no result: T cruzi growth, GASC1 inh, Pf Dd2 inh)
CN(CC(=O)Nc1ccccc1-c1ccccc1)S(=O)(=O)c1ccc2ccccc2c1	none (no result: T cruzi growth, GASC1 inh, Pf Dd2 inh)
C[C@H](CO)N1C[C@H](C)[C@@H](CN(C)Cc2ccncc2)Oc2cc(C3=CCCC3)ccc2S1(=O)=O	IDH1 R132H inh 47.5
C[C@@H]1CN([C@H](C)CO)C(=O)c2cccc(NC(=O)Nc3ccc4c(c3)OCO4)c2O[C@@H]1CN(C)Cc1ccc(Cl)c(Cl)c1	none (no result: IDH1 R132H inh)
C[C@H]1CCCCO[C@@H](CN(C)Cc2ccc(C(F)(F)F)cc2)[C@@H](C)CN([C@@H](C)CO)C(=O)c2cc(NC(=O)CCCN(C)C)ccc2O1	Pf Dd2 inh -85
O=C(OCc1nc2ccccc2s1)c1ccc([N+](=O)[O-])cc1	none (no result: T cruzi growth, GASC1 inh, Pf Dd2 inh)
CCCN(C)C[C@H]1OCCCC[C@H](C)Oc2ccc(NC(=O)c3ccncc3)cc2C(=O)N([C@H](C)CO)C[C@H]1C	Pf Dd2 inh -85.8 (no result: IDH1 R132H inh)
C[C@H]1CN([C@@H](C)CO)S(=O)(=O)c2ccc(/C=C/c3ccccc3)cc2O[C@@H]1CN(C)C	none
Cc1ccc(-c2ccccc2[C@H]2[C@@H](C#N)N(C(=O)c3cccc(F)c3)[C@H]2CO)cc1	Pf Dd2 inh -91.3 (no result: T cruzi growth, IDH1 R132H inh)
CN(C)C(=O)C[C@H]1C=C[C@H](NC(=O)Nc2cccc(F)c2)[C@H](CO)O1	none
O=C(C[C@H]1CC[C@H]2[C@@H](COC[C@H](O)CN2Cc2cocn2)O1)NCc1cccc(F)c1	none (no result: Pf Dd2 inh, IDH1 R132H inh)
C[C@@H]1CN([C@@H](C)CO)S(=O)(=O)c2ccc(-c3cncnc3)cc2O[C@@H]1CN(C)C(=O)c1ccc2c(c1)OCO2	none

From PubChem
